# Bioassay records from PubChem.
# PAFAH1B2 inh = PAFAH1B2 enzyme inhibitors, primary screen, biochemical, fluorescence polarization, human; actives 1.2% (n = 340,000); AID 492953, 2010; Platelet-activating factor acetylhydrolase IB subunit alpha2 (Homo sapiens), P68402; recombinant PAFAH1B2, FP-rhodamine activity probe; inhibition, % at 3.39 µM;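 active = inhibition above the mean of all tested compounds plus 3 SD, cut at about 24% in these data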
# Target sequence (P68402 whole entry, looked up): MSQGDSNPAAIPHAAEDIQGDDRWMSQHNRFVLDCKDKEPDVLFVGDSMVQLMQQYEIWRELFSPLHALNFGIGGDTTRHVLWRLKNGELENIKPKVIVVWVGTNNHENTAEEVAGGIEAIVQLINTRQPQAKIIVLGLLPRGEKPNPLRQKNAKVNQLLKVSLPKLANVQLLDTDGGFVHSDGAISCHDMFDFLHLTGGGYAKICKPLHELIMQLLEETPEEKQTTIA
# ASAP1 inh = inhibitors of human ASAP1 ArfGAP activity, primary screen, biochemical, fluorescence polarization | inhibition, % at 16.5 µM | Arf-GAP with SH3 domain, ANK repeat and PH domain-containing protein 1 (Homo sapiens), … | ASAP1-stimulated ARF1 GTP hydrolysis, GDP FP detection | actives 0.19% (n = 360,000) | AID 624377, 2012; in the data active = inhibition above about 25%
# PAFAH2 inh = PAFAH2 enzyme inhibitors, primary screen, biochemical, fluorescence polarization, human | recombinant PAFAH2, FP-rhodamine activity probe | inhibition, % at 3.39 µM | actives 0.99% (n = 340,000) | AID 492956, 2010;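 active = inhibition above the mean over all tested compounds plus 3 SD, cut at about 30% in these data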;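 also: inhibitors block probe labeling of enzyme so polarization drops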
# pPAFAH FP inh = pPAFAH enzyme inhibitors, primary screen, biochemical, fluorescence polarization, human; Platelet-activating factor acetylhydrolase (Homo sapiens), Q13093; recombinant pPAFAH, FP-rhodamine probe fluorescence polarization; inhibition, % at 3.39 µM; actives 1.5% (n = 330,000);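 active = inhibition above the mean inhibition across the screen plus 3 SD, cut at about 25% in these data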;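 also: inhibitors block binding of the rhodamine activity-based probe so polarization drops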
# ARFGAP1 inh = inhibitors of rat ARFGAP1 GAP activity, primary screen, biochemical, fluorescence polarization, GDP tracer; ADP-ribosylation factor GTPase-activating protein 1 (Rattus norvegicus), Q62848; actives 0.26% (n = 360,000); inhibition, % at 16.5 µM; Arfgap1-stimulated ARF1 GTP hydrolysis, GDP FP detection;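 active = inhibition above a per-plate limit, mean inhibition of low control wells plus 3 SD, cut at about 25% in these data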
# Target sequence (Q62848 1-136 limits assumed): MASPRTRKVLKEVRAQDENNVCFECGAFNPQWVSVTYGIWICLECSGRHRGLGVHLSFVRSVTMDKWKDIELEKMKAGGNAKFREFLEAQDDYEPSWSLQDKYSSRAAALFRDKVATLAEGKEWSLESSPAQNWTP
#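 System: truncated rat Arfgap1 GAP domain / Medium: HEPES-based buffer, pH 7.5 / Also added: N-terminally truncated human ARF1-GTP substrate / Incubation: enzyme reaction 120 min at 25 °C after 20 min preincubation / Measured by: FP of antibody-bound GDP Alexa 633 tracer, ex 620/em 688 nm / Replicates: singlicate, each compound tested once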
# PAFAH1B3 FP inh = PAFAH1B3 enzyme inhibitors, primary screen, biochemical, fluorescence polarization, human | Platelet-activating factor acetylhydrolase IB subunit alpha1 (Homo sapiens), Q15102 | recombinant PAFAH1B3, FP-rhodamine probe | inhibition, % at 3.39 µM | actives 0.28% (n = 340,000) | AID 492972, 2010;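 active = inhibition above the screen-wide average of all tested compounds plus 3 SD, cut at about 25% in these data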
# Target sequence (Q15102 whole entry, looked up): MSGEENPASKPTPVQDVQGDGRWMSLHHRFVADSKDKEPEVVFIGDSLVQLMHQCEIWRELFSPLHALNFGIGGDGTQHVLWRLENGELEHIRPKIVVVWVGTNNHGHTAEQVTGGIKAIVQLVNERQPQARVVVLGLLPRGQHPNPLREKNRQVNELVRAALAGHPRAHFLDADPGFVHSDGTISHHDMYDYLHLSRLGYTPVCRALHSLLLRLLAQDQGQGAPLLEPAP
# A number is an active result; i = inactive; nt = no result given. Only some compounds are listed: those with a hit (about 2.7% of all), similar ones and a draw of the others.
SMILES,PAFAH1B2 inh,ASAP1 inh,PAFAH2 inh,pPAFAH FP inh,ARFGAP1 inh,PAFAH1B3 FP inh
CC1=C(C(=O)OCc2ccccc2)C(c2ccc(C(C)(C)C)cc2)NC(=O)N1CCCCCC(=O)O (stereo not given),i,i,i,25,i,i
Cc1ccc(SCC(=O)OCC(=O)N(C)CC(=O)Nc2ccc(F)cc2)cc1,44,i,i,27,i,i
CC1(C)CC2CC(C)(CN2C(=O)CN2C(=O)c3ccccc3C2=O)C1 (stereo not given),24,i,i,i,i,i
CC1=C[C@@H]2[C@H]3C(=O)N(Cc4ccccc4)C(=O)[C@H]3[C@@H]1[C@@H]1O[C@@]3(C(=O)N(C)c4ccccc43)C3=C(CCCC3=O)N21,nt,i,nt,nt,i,nt
Nc1ncc(Br)cc1S(=O)(=O)Nc1cc(C(F)(F)F)cc(C(F)(F)F)c1,26,i,i,i,i,i
O=c1[nH]c(=S)[nH]c2c1C(c1ccc(Br)cc1)c1c([nH]c(=S)[nH]c1=O)O2,i,i,54.7,27.1,i,i
CCCCCCCCN1C(=O)[C@@H](CC(=O)NCCCN2CCCC2=O)C[C@@]2(C(=O)OC)C1=C[C@H](C(C)(C)C)O[C@@H]2C,nt,i,nt,nt,i,nt
CCCCC(=O)NC(c1ccc(Cl)cc1)c1ccc2cccnc2c1O (stereo not given),i,i,i,i,i,i
O=S(=O)(c1ccc(F)cc1)N1CCC2(CC1)OCCN2S(=O)(=O)c1cccs1,28,i,i,i,i,i
O=C(COC(=O)/C=C/c1ccc(Cl)c(Cl)c1)NC1CC1,i,i,i,i,i,i
Cc1c(C(=O)N/N=C/c2ccccc2)sc(=S)n1C,i,i,i,i,25.8,i
CCCCOCC1CN(CCCC)S(=O)(=O)c2c(NCc3cc(OC)c(OC)c(OC)c3)cccc2O1 (stereo not given),nt,i,nt,nt,i,nt
CCN(Cc1ccccc1)c1ccc(/C=N/NC(=S)NC(C)C)cc1,26,i,i,i,i,i
CCOc1cc(S(=O)(=O)NCc2ccccc2)ccc1Br,i,i,i,i,i,i
COc1ccc(-c2n[nH]c(C)c2-c2ccc(Cl)cc2)c(O)c1OC,i,i,i,32,i,i
O=C(O)CCc1ccc(NCc2cccc(Oc3ccccc3)c2)cc1,24,i,i,i,i,i
COc1ccc(C2CC(c3ccccc3C(F)(F)F)=NN2c2ccc(S(N)(=O)=O)cc2)cc1 (stereo not given),i,i,i,26,i,i
COc1ccc(NC(=O)CC(c2ccco2)C(C)C)cc1 (stereo not given),i,i,i,i,i,i
O=C(N/N=C/c1ccoc1)c1cc(Br)ccc1O,i,i,i,33,i,i
COc1ccc([C@@H]2CC=C(C(=O)O)[C@H](c3ccc(F)cc3)N2S(=O)(=O)c2ccc(Cl)cc2)cc1,29,i,i,i,i,i
CCCN1CCCCC(NC(=O)c2ccc(Cl)cc2Cl)C1=O (stereo not given),nt,i,nt,nt,i,nt
CC(C)Cn1c(C23CC4CC(CC(C4)C2)C3)n[nH]c1=S,28,i,i,i,i,i
COc1cc(CC(=O)O)ccc1O,i,i,i,34,i,i
CCOC(=O)C(N)CSC1CC(=O)N(c2ccc(C(=O)OC)cc2)C1=O (stereo not given),i,i,i,i,i,i
CC[C@@]1(O)C(=O)OCc2c1cc1n(c2=O)Cc2cc3c(N)cccc3nc2-1,i,i,i,i,i,i
SMILES,PAFAH1B2 inh,ASAP1 inh,PAFAH2 inh,pPAFAH FP inh,ARFGAP1 inh,PAFAH1B3 FP inh
Oc1ccccc1CN1CCCC(N2CCc3ccccc3C2)C1 (stereo not given),i,i,i,i,i,i
CCCCC[C@@H]1C=C(C(=O)O)[C@H](c2ccc(CC)cc2)N1S(=O)(=O)c1ccc(C)cc1,i,i,i,i,i,i
CCN(Cc1ccccc1)c1ccc(N=Nc2nn(C)c(C)c2[N+](=O)[O-])cc1,62,i,i,25,i,i
Cc1cc(C(=O)CSc2cccc[n+]2[O-])c(C)n1-c1ccc(Br)cc1,nt,nt,nt,44,nt,nt
CCOC(=O)/C=C(\C)Sc1cc(O)c2ccccc2c1O,i,29,31,nt,i,36
O=C(Cn1cc[n+](CC(=O)c2ccc(Cl)cc2Cl)c1)c1ccc(Cl)cc1Cl,nt,i,nt,33,i,nt
Clc1ccc(CCNc2nc3ccccc3s2)cc1,27,i,i,i,i,i
COc1ccc2[nH]c(O)c(N=NC(=O)Cc3cccs3)c2c1,i,i,i,24.8,i,i
Cc1cccc(N2CCN(C(=O)N3CCCCC3)CC2)c1C,i,i,i,28.5,i,i
C/C(=N\NC(=O)c1ccccc1O)c1cccc(NC(=O)c2ccccc2)c1,i,i,i,i,i,i
NC(=O)C1CCN(c2nc(-c3cccc(Cl)c3)cs2)CC1,i,i,i,33,i,i
CC1(C)CC(=O)C=C(c2ccc(-c3ccc(OC(F)(F)F)cc3)cc2)C1=O,nt,i,nt,nt,i,nt
O=c1[nH]c2cc(Cl)ccc2n1-c1ccccc1,i,i,i,28,i,i
O=C(NCc1cccs1)c1cccc(Nc2nc3ccc(Br)cc3[nH]2)c1,27,i,i,i,i,32
Cc1coc2c1C(=O)C(=O)c1c-2ccc2c(C)cccc12,i,nt,51.0,56.1,nt,i
O=C(OCc1nnc(-c2ccccc2)o1)c1cccnc1Cl,i,i,i,i,i,i
CCOC(=O)N(C)C[C@H]1OCc2cnnn2CCCC(=O)N([C@H](C)CO)C[C@@H]1C,nt,i,nt,nt,i,nt
CC(=O)C1=CCC(c2cccs2)N(S(=O)(=O)c2ccc(C)cc2)C1 (stereo not given),nt,i,nt,nt,i,nt
COc1cccc(/C=C2/C(=O)NN(c3ccccc3)C2=O)c1,i,i,i,nt,i,i
O=C(OCC(=O)c1ccc(Cl)cc1Cl)c1ccc2c(c1)C(=O)N(c1cccc3ncccc13)C2=O,i,114,i,i,i,i
CCC(C)(C)C1CCc2c(sc(NC(=O)c3ccccc3C(=O)O)c2C#N)C1 (stereo not given),67,i,i,32,i,i
COc1ccc(NC(=S)N2CCC(c3nc4ccc(Cl)cc4[nH]3)CC2)c(OC)c1,i,i,i,31,i,i
